According to publication PMC3624906 (The Biochemical journal, 2012):
Blank lines part the entries; values can stand above or below the molecule they belong to.

How the values were obtained:
GST-MIM-S1 (murine) = GST-MIM-S1 (murine) (UniProt Q8R1S4); test: pull-down
MIM-Myc [1] = biological target: T1, MIM-Myc (murine, UniProt Q8R1S4 1-759); test: co-IP
T1 sequence (looked up): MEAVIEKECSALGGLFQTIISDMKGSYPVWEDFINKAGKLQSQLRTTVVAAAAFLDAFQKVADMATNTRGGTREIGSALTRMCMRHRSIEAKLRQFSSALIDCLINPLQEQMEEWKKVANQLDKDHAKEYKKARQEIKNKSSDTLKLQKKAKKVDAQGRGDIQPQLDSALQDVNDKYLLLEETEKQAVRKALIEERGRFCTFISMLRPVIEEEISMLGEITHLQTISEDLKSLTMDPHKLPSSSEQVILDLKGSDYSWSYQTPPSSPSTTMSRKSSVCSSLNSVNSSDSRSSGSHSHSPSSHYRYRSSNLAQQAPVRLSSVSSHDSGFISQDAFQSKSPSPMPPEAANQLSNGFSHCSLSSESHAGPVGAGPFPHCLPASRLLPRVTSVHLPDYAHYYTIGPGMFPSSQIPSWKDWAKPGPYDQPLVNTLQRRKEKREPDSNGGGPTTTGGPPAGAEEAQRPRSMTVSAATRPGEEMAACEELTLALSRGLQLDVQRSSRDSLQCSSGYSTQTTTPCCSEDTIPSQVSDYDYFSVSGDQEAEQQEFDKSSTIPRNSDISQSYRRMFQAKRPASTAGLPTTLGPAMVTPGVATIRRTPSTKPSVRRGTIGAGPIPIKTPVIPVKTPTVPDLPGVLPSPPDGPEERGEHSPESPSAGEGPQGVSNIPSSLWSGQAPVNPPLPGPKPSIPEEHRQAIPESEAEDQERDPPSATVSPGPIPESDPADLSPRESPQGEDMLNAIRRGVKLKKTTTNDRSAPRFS

MIM-Myc [2] = biological target: T1, MIM-Myc; test: pull-down
MIM-GFP = biological target: T2, MIM-GFP (murine, UniProt Q8R1S4 1-759); test: co-IP
T2 sequence (looked up): T1 sequence (looked up)

MIM-I-BAR-Myc = test: Pull-down of cell lysates with GST-MIM-S1/-S2, unbound MIM by Western blot; assay type: binding, murine; conditions: GST-tagged recombinant peptide, Western blot anti-Myc, in words
Method in brief: (§1)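 GST-tagged test peptide made in DH5α (0.5 mM IPTG added at OD600 0.3–0.4, then 90 min). It was captured on glutathione Sepharose 4B (2 h, 4°C) and washed in PBS. 293T cells were transfected with the Myc-tagged MIM construct and lysed 48 h later. Lysates were precipitated with the bead-bound peptide at varying concentrations. Supernatant (unbound MIM) and washed pellets were analysed by SDS-PAGE/anti-Myc Western blot with chemiluminescence.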

MIM-Myc [3] = test: as above; assay type: binding, murine; conditions: GST-tagged recombinant peptide, Western blot anti-Myc, in words
Method in brief: as §1

- Kd (GST-MIM-S1 (murine)): 65 nM
Molecule: MIM-I-BAR-Myc (domain or fragment)

- IC50 (MIM-Myc [1]): 140 nM
Molecule: AFQKVADMATNTRGGTREIGSALTRMCMRHRSI [MIM-S3]

- Kd (MIM-Myc [2]): 110 nM
- IC50 (MIM-GFP): 213 nM
B1: GST-MIM-S1 (domain or fragment, murine, UniProt Q8R1S4 18-89, looked up)
chain: TIISDMKGSYPVWEDFINKAGKLQSQLRTTVVAAAAFLDAFQKVADMATNTRGGTREIGSALTRMCMRHRSI

B2: GST-MIM-S1: recombinant GST-tagged form of peptide MIM-S1 (protein)
chain: B1 chain
modifications: left off: GST, end not stated, kept
- pull-down of MIM-I-BAR-Myc from 293T lysates (MIM-I-BAR-Myc): able to precipitate effectively
- pull-down of MIM-Myc from 293T lysates (MIM-Myc [3]): able to precipitate effectively
